The values below come from ChEMBL document CHEMBL1149310, “A screening library for peptide activated G-protein coupled receptors. 1. The test set” (J Med Chem, 2004).

Each structure is given as a SMILES string.

Chain of Melanin-concentrating hormone receptor 1 (P97639 whole entry): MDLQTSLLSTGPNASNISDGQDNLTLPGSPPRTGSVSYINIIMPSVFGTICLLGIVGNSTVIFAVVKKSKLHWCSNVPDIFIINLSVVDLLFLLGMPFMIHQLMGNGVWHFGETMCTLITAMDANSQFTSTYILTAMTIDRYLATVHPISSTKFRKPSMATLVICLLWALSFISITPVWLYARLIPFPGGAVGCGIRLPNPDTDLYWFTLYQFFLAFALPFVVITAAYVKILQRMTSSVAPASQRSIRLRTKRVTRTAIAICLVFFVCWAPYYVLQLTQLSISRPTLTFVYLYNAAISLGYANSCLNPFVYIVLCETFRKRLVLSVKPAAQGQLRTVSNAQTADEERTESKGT

This assay addresses Melanin-concentrating hormone receptor 1 (Rattus norvegicus, UniProt P97639). Nature of the assay: Binding affinity to rat MCH1 receptor. In a few lines:
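Membranes from mammalian cells stably transfected with rat MCH1 receptor, prepared by nitrogen cavitation (900 psi, ice, 30 min) and differential centrifugation (800g, then 38 000g). Radioligand competition at equilibrium in 50 mM HEPES pH 7.0, 10 mM MgCl2, 2 mM EGTA. Hits were taken to 12-point dose-response curves to derive Ki. Bound and free were separated by filtration over PEI-treated GF-C filters and counted by scintillation.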
A word on the Ki: it is the equilibrium dissociation constant of an inhibitor or competing ligand from its target. Read a high Ki as a looser hold on the target. Molecule `CC(CCN1CCC(NCc2ccc(-c3ccc(Cl)cc3)o2)C1)CC(C)(C)C` (centres undefined) displayed a Ki of 5000 nM.

As for `COCC1=C(C(=O)OC)[C@H](c2ccc(F)c(F)c2)N(C(=O)NCCCN2CCC(c3cccc(NC(C)=O)c3)CC2)C(=O)N1` [SNAP-7941], the inhibition constant Ki was 2 nM. This Ki lies about 2500-fold lower than the previous one.

The molecule `O=C(Cc1ccccc1)NC1CCN(CCc2ccccc2)C1` (centres undefined) yielded a Ki above 10000 nM.

As to `O=C(Cc1ccccc1)NC1CCN(Cc2ccccc2)C1` (centres undefined), the Ki was above 10000 nM.

In turn, `O=C(Cc1ccccc1)NC1CCN(Cc2ccc(Cl)c(Cl)c2)C1` (centres undefined) yielded a Ki of 980 nM.

`O=C(Cc1csc2ccccc12)NC[C@H]1CCCN1Cc1ccc(Cl)c(Cl)c1` displayed a Ki of 9800 nM.

For the molecule `O=C(Cc1ccc(Oc2ccccc2)cc1)NC1CCN(Cc2ccc(Cl)c(Cl)c2)C1` (centres undefined), the inhibition constant (Ki) came out at 510 nM.

In the case of `O=C(CCc1ccccc1)NC1CCN(Cc2ccc(Cl)c(Cl)c2)C1` (centres undefined), the inhibition constant Ki was above 10000 nM.

`O=C(CCCc1ccccc1)NC[C@@H]1CCCN1CCc1ccccc1` returned a Ki above 10000 nM.

`O=C(CCCc1ccccc1)NC[C@H]1CCCN1CCc1ccccc1` returned a Ki of 3100 nM.

As to `O=C(Cc1csc2ccccc12)NC1CCN(Cc2ccc(Cl)c(Cl)c2)C1` (centres undefined), the inhibitory constant (Ki) is 360 nM. This Ki lies about 8.6-fold lower than the previous one.

As to `O=C(Cc1ccc2c(c1)OCO2)NC1CCN(Cc2ccc(Cl)c(Cl)c2)C1` (centres undefined), the Ki stood at 630 nM.

With `O=C(Cc1csc2ccccc12)NC[C@@H]1CCCN1Cc1ccc(Cl)c(Cl)c1`, the affinity corresponds to a Ki of 6000 nM.

`Clc1ccc(-c2ccc(CNC3CCN(CC(c4ccccc4)c4ccccc4)C3)o2)cc1` (centres undefined) displayed an inhibition constant Ki of 1700 nM.
